pIC50: −log10 of the molar value. The source made the active and inactive calls. No cut-off for these calls is given here.
How the values were obtained:
[1] = Inhibition of PI3K p110alpha/p85 (unknown origin) using PIP2/ATP as substrate after 1 hr by kinase glo luminescent assay; design: species or system Homo sapiens
How it was run: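 PI3K p110α activity read by Kinase-Glo Plus luminescence. IC50 is the mean of triplicate measurements.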

A549 = experiment: Antiproliferative activity against human A549 cells after 72 hrs by CCK8 assay; format: functional, cell-based
NCI-N87 = experiment: Antiproliferative activity against human NCI-N87 cells after 72 hrs by CCK8 assay; format: functional, cell-based
MDA-MB-231 [2] = experiment: Antiproliferative activity against human MDA-MB-231 cells by WST8 assay; format: functional, cell-based
U-937 = experiment: Antiproliferative activity against human U937 cells after 72 hrs by CCK8 assay; format: functional, cell-based
HeLa = experiment: Antiproliferative activity against human HeLa cells after 72 hrs by CCK8 assay; format: functional, cell-based
PANC-1 = experiment: Antiproliferative activity against human PANC1 cells after 72 hrs by CCK8 assay; format: functional, cell-based
HL-60 = experiment: Antiproliferative activity against human HL60 cells after 72 hrs by CCK8 assay; format: functional, cell-based; details: HL-60, 72 h
PC-3 = experiment: Antiproliferative activity against human PC3 cells after 72 hrs by CCK8 assay; format: functional, cell-based; details: PC-3, 72 h
A-431 = experiment: Antiproliferative activity against human A431 cells after 72 hrs by CCK8 assay; format: functional, cell-based
K562 = experiment: Antiproliferative activity against human K562 cells after 72 hrs by CCK8 assay; format: functional, cell-based
SK-BR-3 = experiment: Antiproliferative activity against human SK-BR-3 cells after 72 hrs by CCK8 assay; format: functional, cell-based; details: SK-BR-3, 72 h
DU-145 = experiment: Antiproliferative activity against human DU145 cells after 72 hrs by CCK8 assay; format: functional, cell-based
MOLT-4 = experiment: Antiproliferative activity against human MOLT4 cells after 72 hrs by CCK8 assay; format: functional, cell-based
MCF7 = experiment: Antiproliferative activity against human MCF7 cells after 72 hrs by CCK8 assay; format: functional, cell-based
Homo sapiens [3] = organism: Homo sapiens; experiment: Inhibition of PI3K in human U937 cells assessed as suppression of AKT phosphorylation at S473 after 24 hrs by Western blot analysis; format: cell-based
[4] = biological target: PI3-kinase subunit gamma/Phosphoinositide 3-kinase regulatory subunit 5 (Homo sapiens, UniProt P48736); experiment: Inhibition of PI3K p110gamma/p101 (unknown origin) using PIP2/ATP as substrate after 1 hr by kinase glo luminescent assay; format: protein-complex assay
Chain of PI3-kinase subunit gamma/Phosphoinositide 3-kinase regulatory subunit 5 (P48736 whole entry): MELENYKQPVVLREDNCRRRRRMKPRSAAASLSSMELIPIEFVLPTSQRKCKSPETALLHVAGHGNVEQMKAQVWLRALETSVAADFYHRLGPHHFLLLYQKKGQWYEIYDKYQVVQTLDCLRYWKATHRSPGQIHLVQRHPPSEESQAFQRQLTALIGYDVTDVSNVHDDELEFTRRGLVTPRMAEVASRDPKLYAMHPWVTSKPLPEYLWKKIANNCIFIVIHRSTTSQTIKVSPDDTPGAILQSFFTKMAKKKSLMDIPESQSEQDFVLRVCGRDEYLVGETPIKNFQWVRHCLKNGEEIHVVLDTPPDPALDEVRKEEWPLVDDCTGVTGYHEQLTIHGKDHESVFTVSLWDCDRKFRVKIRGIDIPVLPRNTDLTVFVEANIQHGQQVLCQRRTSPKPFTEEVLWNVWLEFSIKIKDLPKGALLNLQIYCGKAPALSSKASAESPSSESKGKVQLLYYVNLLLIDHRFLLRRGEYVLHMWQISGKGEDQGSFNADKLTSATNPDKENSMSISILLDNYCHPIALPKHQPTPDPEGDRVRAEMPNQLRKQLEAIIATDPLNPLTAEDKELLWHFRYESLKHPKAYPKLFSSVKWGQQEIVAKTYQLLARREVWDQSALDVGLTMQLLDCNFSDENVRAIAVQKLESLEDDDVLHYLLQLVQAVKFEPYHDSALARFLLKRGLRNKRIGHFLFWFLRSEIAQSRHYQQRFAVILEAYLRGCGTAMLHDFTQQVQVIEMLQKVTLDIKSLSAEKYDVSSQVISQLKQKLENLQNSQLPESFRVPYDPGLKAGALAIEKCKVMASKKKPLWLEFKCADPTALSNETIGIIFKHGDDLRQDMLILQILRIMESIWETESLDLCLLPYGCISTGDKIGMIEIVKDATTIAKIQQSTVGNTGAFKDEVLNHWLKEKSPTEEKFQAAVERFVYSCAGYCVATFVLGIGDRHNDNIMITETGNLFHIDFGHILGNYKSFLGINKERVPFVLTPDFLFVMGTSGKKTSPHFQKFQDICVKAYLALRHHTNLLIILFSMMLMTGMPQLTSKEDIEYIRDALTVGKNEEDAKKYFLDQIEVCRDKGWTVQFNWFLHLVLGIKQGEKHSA
Chain of PI3-kinase subunit gamma/Phosphoinositide 3-kinase regulatory subunit 5 (Q8WYR1 whole entry, further chain): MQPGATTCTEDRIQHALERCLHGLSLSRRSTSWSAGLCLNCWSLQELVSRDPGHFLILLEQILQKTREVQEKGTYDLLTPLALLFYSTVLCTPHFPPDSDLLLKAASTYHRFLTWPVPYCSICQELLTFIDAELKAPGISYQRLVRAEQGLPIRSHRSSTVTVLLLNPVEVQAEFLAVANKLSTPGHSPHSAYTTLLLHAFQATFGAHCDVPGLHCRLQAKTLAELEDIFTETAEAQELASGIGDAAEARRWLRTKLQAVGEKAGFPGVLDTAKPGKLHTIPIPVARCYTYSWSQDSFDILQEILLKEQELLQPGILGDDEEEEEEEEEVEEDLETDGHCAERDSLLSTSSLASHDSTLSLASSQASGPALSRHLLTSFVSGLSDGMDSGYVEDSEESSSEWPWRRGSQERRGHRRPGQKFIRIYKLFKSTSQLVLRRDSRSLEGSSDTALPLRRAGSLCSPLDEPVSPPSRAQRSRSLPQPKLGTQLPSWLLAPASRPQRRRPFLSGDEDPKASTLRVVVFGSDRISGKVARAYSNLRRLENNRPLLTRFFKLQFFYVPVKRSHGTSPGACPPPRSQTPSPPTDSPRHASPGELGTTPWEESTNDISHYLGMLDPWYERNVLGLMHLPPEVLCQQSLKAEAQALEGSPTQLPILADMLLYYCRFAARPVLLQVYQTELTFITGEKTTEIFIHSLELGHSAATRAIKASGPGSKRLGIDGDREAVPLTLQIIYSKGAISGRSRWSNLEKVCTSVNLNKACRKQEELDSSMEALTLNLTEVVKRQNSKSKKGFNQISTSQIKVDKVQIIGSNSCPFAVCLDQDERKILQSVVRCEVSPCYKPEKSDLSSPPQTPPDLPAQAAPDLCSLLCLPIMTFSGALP

Bel-7402 = experiment: Antiproliferative activity against human Bel7402 cells after 72 hrs by CCK8 assay; format: functional, cell-based; details: Bel-7402, 72 h
BGC-823 = experiment: Antiproliferative activity against human BGC823 cells after 72 hrs by CCK8 assay; format: functional, cell-based; details: Homo sapiens, BGC-823, 72 h
HT-1080 = experiment: Antiproliferative activity against human HT1080 cells after 72 hrs by CCK8 assay; format: functional, cell-based; details: HT-1080, 72 h
MDA-MB-231 [5] = experiment: Antitumor activity against human MDA-MB-231 cells xenografted in nude mouse assessed as tumor weight at 30 mg/kg, ig administered every 2 days for 19 days measured post last dose (reference value: 0.74 +/- 0.10 g); format: functional
How it was run: (§1)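 Nude mice carried MDA-MB-231 xenograft tumours and received vehicle or 30 mg/kg intragastrically every two days for 19 days. Estimated tumour volume and body weight were followed over time. Tumours were dissected from 5 mice per group and weighed. Data are mean±SD, n=5, Student t test.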

SGC-7901 = experiment: Antiproliferative activity against human SGC7901 cells after 72 hrs by CCK8 assay; format: functional, cell-based; details: SGC-7901, 72 h
[6] = Inhibition of PI3K p110beta/p85 (unknown origin) using PIP2/ATP as substrate after 1 hr by kinase glo luminescent assay; design: species or system Homo sapiens
Huh-7 = experiment: Antiproliferative activity against human HuH7 cells after 72 hrs by CCK8 assay; format: functional, cell-based; details: Huh-7, 72 h
[7] = Toxicity in nude mouse xenografted with human MDA-MB-231 cells assessed as decrease in body weight at 30 mg/kg, ig administered every 2 days for 19 days measured during compound dosing; format: organism-based; details: in vivo, po; how it was run: as §1
[8] = Inhibition of PI3K p110delta/p85 (unknown origin) using PIP2/ATP as substrate after 1 hr by kinase glo luminescent assay; design: species or system Homo sapiens
MDA-MB-231 [9] = experiment: Antitumor activity against human MDA-MB-231 cells xenografted in nude mouse assessed as tumor size at 30 mg/kg, ig administered every 2 days for 19 days measured post last dose (reference value: 1065 +/- 142 mm'3); format: functional; how it was run: as §1
Homo sapiens [10] = organism: Homo sapiens; experiment: Selectivity ratio of IC50 for PI3K p110beta/p85 (unknown origin) to IC50 for PI3K p110alpha/p85 (unknown origin)

Structure (SMILES) | pIC50 [1] | pIC50 (A549; Homo sapiens, A549, 72 h) | pIC50 (NCI-N87; Homo sapiens, NCI-N87, 72 h) | pIC50 (MDA-MB-231 [2]) | pIC50 (U-937; Homo sapiens, U-937, 72 h) | pIC50 (HeLa; Homo sapiens, HeLa, 72 h) | pIC50 (PANC-1; Homo sapiens, PANC-1, 72 h) | pIC50 (HL-60) | pIC50 (PC-3) | pIC50 (A-431; Homo sapiens, A-431, 72 h) | pIC50 (K562; Homo sapiens, K562, 72 h) | pIC50 (SK-BR-3) | pIC50 (DU-145; Homo sapiens, DU-145, 72 h) | pIC50 (MOLT-4; Homo sapiens, MOLT-4, 72 h) | pIC50 (MCF7; Homo sapiens, MCF7, 72 h) | inhibition (Homo sapiens [3]) | pIC50 [6] | pIC50 [8] | further results
Nc1cc(C(F)(F)F)c(-c2cc(N3CCOCC3)nc(Nc3cccc(N4CCOCC4)c3)n2)cn1 | 6.93 | 5.34 | 5.33 | 5.14 | 4.98 | < 4.00 | 5.07 | 5.36 | 5.66 | 4.94 | 4.83 | 5.19 | 6.00 | 5.39 | 4.78 |  |  |  | 
Nc1cc(C(F)(F)F)c(-c2cc(N3CCOCC3)nc(N3C[C@@H]4OCCO[C@H]4C3)n2)cn1 (racemic) [listing 1 of 2 here] |  |  |  |  |  |  |  |  |  |  |  |  |  |  |  | Active |  |  | 
Nc1cc(C(F)(F)F)c(-c2nc(N3CCOCC3)nc(N3C[C@H]4OCCO[C@@H]4C3)n2)cn1 | 7.17 |  |  | 4.82 |  |  |  | 5.57 | 5.25 |  |  | 5.37 |  |  |  |  |  |  | pIC50 (A549; a549): 5.10; pIC50 (NCI-N87; nci-n87): 5.41; pIC50 (U-937; u-937): 5.39; pIC50 (HeLa; hela): < 4.00; pIC50 (PANC-1; panc-1): 5.04; pIC50 (A-431; a-431): 4.85; pIC50 (K562; k562): 4.61; pIC50 (DU-145; du-145): 5.13; pIC50 (MOLT-4; molt-4): 5.64; pIC50 (MCF7; mcf7): 5.14
CS(=O)(=O)N1CCN(c2ccc(Nc3nc(-c4cnc(N)cc4C(F)(F)F)cc(N4CCOCC4)n3)cc2)CC1 | 7.51 | 5.26 | 5.89 | 5.27 | 5.62 | < 4.00 | 5.63 | 6.03 | 5.13 | 5.23 | 4.95 | 5.79 | 5.17 | 5.95 | 5.30 |  |  |  | 
Nc1cc(C(F)(F)F)c(-c2cc(N3CCOCC3)nc(N3C[C@@H]4OCCO[C@H]4C3)n2)cn1 (racemic) [listing 2 of 2 here] | 7.51 | 5.47 | 5.87 |  | 6.11 | 5.58 | 5.49 |  |  | 5.43 | 5.37 |  |  | 6.00 | 5.62 |  | 6.76 | 7.21 | pIC50 [4]: 6.80; pIC50 (Bel-7402): 5.47; pIC50 (BGC-823): 5.51; pIC50 (HT-1080): 5.33; Activity (MDA-MB-231 [5]): 0.32 g; pIC50 (SGC-7901): 5.50; pIC50 (Huh-7): 5.37; pIC50 (DU-145; du-145): 5.71; Activity [7]: Non-Toxic; Activity (MDA-MB-231 [9]): 402 mm3
Nc1cc(C(F)(F)F)c(-c2cc(N3CCOCC3)nc(N3CCOCC3)n2)cn1 [BUPARLISIB] | 7.55 | 5.82 | 6.18 |  | 6.24 | 5.93 | 5.74 |  |  | 5.99 | 5.96 |  | 6.04 | 6.10 | 5.82 | Active | 6.59 | 7.21 | pIC50 (Bel-7402): 5.72; pIC50 (BGC-823): 5.84; pIC50 (HT-1080): 5.68; pIC50 (SGC-7901): 5.91; pIC50 (Huh-7): 5.82
Nc1cc(C(F)(F)F)c(-c2nc(N3CCOCC3)nc(N3C[C@@H]4OCCO[C@H]4C3)n2)cn1 | 7.42 | 5.02 | 5.56 | 4.92 | 5.26 | < 4.00 | 5.12 | 5.31 | 5.20 | 4.49 | 4.61 | 5.44 | 5.97 | 5.68 | 5.03 |  |  |  | 
CS(=O)(=O)N1CCN(C(=O)c2ccc(Nc3nc(-c4cnc(N)cc4C(F)(F)F)cc(N4CCOCC4)n3)cc2)CC1 | 7.74 | 5.04 | 5.37 | 5.36 | 5.32 | < 4.00 | 5.46 | 5.60 | 4.71 | 4.98 |  | 5.32 |  | 5.71 | 4.89 | Active | 5.70 | 7.89 | Ratio IC50 (Homo sapiens [10]): 112; pIC50 [4]: 7.10
